Measured values from ChEMBL document CHEMBL3603810, “Discovery of Potent and Selective RSK Inhibitors as Biological Probes” (J Med Chem, 2015).
Activity calls are given as the source filed them. The rule behind the calls is not given here.

Assays:
[1] = biological target: Ribosomal protein S6 kinase alpha-3 (Mus musculus, UniProt P18654); test: Inhibition of RSK2 in mouse BAF cells expressing activated FGFR assessed as reduction of YB1 phosphorylation at Ser102 by electochemiluminescence assay; type: cell-based
Ribosomal protein S6 kinase alpha-3 (Mus musculus, UniProt P18654), sequence (P18654 whole entry): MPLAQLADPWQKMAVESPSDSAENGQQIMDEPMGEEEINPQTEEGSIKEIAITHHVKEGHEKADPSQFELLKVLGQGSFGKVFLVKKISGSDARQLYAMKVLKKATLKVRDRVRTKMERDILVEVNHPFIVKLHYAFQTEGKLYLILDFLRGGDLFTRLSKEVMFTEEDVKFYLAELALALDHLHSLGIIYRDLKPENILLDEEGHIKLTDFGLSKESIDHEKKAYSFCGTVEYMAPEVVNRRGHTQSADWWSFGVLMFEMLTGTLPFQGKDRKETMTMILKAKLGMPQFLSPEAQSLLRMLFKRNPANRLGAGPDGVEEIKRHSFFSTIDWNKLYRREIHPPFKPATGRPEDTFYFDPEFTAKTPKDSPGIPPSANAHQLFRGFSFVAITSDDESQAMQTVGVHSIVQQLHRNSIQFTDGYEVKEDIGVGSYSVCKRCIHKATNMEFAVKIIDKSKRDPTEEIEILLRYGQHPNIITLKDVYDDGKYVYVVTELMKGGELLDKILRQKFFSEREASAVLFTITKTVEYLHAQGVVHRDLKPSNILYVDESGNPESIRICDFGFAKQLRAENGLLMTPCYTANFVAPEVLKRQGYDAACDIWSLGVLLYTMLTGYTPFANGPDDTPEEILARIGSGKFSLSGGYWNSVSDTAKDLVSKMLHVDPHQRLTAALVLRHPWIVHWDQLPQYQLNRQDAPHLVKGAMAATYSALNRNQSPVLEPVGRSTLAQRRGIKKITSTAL
Summary of the method: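 Cellular Ser102-phospho-YB1 ECL immunoassay in mouse BAF cells engineered to express activated FGFR. RIPA lysates are bound overnight at 4 °C to high-bind plates. Plates are blocked 2 h at rt with 10% BSA. Detection uses phospho-Ser102 YB1 antibody (1.3 μg/mL, 2 h rt), then sulfo-tag goat anti-rabbit antibody (0.5 μg/mL, 2 h rt), then MSD read buffer.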

[2] = biological target: Ribosomal protein S6 kinase alpha-3 (Homo sapiens, UniProt P51812)
Ribosomal protein S6 kinase alpha-3 (Homo sapiens, UniProt P51812), sequence (P51812 whole entry): as the sequence (P18654 whole entry) above, with G45V counted along it

Caco-2 = test: Permeability across human Caco2 cells; type: ADME, cell-based
[3] = Volume of distribution at steady state in iv dosed Sprague-Dawley rat; type: ADME, organism-based; details: in vivo, read-out: Vdss
Summary of the method: (§1)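 Single-dose plasma pharmacokinetics in male Sprague-Dawley rats following intravenous administration.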

[4] = Clearance in iv dosed Sprague-Dawley rat; type: ADME, organism-based; details: in vivo; summary of the method: as §1
[5] = Plasma half life in iv dosed Sprague-Dawley rat; type: ADME, organism-based; summary of the method: as §1
[6] = Clearance in rat liver microsomes; type: ADME; details: read-out: CLH
[7] = biological target: Ribosomal protein S6 kinase alpha-6 (Homo sapiens) (UniProt Q9UK32); test: Binding affinity to DNA-tagged RSK4 N-terminal kinase domain (unknown origin) assessed as level of protein captured on solid support at 10 uM by qPCR analysis relative to control
Ribosomal protein S6 kinase alpha-6 (Homo sapiens), sequence (Q9UK32 whole entry, the tested form may be a part): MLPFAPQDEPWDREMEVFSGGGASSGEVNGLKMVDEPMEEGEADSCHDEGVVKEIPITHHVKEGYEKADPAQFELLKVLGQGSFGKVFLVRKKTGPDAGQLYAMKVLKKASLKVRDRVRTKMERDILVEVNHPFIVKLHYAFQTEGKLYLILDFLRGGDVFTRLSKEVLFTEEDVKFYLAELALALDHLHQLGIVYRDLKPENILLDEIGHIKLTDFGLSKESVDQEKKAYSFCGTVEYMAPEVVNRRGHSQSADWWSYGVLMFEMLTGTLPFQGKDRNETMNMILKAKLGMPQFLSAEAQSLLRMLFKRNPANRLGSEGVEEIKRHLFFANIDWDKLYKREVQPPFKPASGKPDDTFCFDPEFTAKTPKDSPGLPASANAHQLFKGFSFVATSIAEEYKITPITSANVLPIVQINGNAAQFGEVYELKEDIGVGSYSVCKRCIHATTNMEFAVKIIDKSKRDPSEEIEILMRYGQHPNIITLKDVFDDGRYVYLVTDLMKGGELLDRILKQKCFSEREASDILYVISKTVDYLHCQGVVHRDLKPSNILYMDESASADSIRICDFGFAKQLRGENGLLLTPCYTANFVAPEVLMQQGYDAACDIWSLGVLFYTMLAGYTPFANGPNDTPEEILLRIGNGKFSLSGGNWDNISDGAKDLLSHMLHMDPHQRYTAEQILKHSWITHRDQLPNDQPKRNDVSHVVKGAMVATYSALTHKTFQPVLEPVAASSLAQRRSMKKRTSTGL
Summary of the method: (§2)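 Competitive binding panel (KinomeScan) run at 10 μM test concentration, 96 kinases in the panel, or 442 in the expanded panel. Results are reported as […], where smaller values mean stronger binding.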

[8] = biological target: Ribosomal protein S6 kinase alpha-2 (Homo sapiens) (UniProt Q15349); test: Binding affinity to DNA-tagged RSK3 N-terminal kinase domain (unknown origin) assessed as level of protein captured on solid support at 10 uM by qPCR analysis relative to control; summary of the method: as §2
Ribosomal protein S6 kinase alpha-2 (Homo sapiens), sequence (Q15349 whole entry, the tested form may be a part): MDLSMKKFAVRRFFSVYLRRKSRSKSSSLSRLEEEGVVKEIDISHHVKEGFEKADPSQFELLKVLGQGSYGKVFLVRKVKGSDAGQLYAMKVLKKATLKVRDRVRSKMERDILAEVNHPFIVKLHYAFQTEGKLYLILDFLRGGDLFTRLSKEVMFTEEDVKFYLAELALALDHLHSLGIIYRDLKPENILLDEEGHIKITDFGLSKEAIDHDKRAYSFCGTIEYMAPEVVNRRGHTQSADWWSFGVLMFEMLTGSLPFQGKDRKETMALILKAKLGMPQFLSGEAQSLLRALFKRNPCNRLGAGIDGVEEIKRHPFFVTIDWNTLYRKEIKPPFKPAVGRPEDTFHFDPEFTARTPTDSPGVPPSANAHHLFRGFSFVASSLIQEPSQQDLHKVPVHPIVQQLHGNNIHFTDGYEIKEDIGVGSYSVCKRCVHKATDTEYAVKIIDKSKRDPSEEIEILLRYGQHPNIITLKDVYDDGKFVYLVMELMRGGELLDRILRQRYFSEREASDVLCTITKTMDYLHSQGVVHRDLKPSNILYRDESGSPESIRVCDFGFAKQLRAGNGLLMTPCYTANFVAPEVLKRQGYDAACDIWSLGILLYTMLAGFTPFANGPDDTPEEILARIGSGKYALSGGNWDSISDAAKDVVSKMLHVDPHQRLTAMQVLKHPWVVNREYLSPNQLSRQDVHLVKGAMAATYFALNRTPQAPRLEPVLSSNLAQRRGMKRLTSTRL

[9] = biological target: Ribosomal protein S6 kinase alpha-1 (Homo sapiens) (UniProt Q15418); test: Binding affinity to DNA-tagged RSK1 N-terminal kinase domain (unknown origin) assessed as level of protein captured on solid support at 10 uM by qPCR analysis relative to control; summary of the method: as §2
Ribosomal protein S6 kinase alpha-1 (Homo sapiens), sequence (Q15418 whole entry, the tested form may be a part): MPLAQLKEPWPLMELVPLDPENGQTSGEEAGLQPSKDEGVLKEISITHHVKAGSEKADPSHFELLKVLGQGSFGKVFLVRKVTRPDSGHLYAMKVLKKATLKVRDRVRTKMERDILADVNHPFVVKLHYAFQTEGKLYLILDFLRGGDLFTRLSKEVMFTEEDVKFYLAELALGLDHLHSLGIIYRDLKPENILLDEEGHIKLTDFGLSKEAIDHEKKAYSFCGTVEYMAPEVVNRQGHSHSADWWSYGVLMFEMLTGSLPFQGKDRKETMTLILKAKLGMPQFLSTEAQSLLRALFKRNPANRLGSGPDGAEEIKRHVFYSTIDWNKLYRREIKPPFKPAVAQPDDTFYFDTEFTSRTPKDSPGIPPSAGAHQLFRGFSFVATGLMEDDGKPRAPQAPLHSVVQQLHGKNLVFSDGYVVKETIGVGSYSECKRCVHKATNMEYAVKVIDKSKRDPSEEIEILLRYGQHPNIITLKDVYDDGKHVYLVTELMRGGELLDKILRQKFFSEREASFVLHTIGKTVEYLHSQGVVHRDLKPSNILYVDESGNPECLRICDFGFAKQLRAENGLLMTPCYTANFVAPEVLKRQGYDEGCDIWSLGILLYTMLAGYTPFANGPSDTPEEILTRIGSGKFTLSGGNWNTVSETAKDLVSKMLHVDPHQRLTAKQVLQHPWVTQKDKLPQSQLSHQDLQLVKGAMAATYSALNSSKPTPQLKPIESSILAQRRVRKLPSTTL

[10] = biological target: Serine/threonine-protein kinase PLK1 (Homo sapiens) (UniProt P53350); test: Binding affinity to DNA-tagged PLK (unknown origin) at 10 uM by qPCR analysis; summary of the method: as §2
Serine/threonine-protein kinase PLK1 (Homo sapiens), sequence (P53350 whole entry): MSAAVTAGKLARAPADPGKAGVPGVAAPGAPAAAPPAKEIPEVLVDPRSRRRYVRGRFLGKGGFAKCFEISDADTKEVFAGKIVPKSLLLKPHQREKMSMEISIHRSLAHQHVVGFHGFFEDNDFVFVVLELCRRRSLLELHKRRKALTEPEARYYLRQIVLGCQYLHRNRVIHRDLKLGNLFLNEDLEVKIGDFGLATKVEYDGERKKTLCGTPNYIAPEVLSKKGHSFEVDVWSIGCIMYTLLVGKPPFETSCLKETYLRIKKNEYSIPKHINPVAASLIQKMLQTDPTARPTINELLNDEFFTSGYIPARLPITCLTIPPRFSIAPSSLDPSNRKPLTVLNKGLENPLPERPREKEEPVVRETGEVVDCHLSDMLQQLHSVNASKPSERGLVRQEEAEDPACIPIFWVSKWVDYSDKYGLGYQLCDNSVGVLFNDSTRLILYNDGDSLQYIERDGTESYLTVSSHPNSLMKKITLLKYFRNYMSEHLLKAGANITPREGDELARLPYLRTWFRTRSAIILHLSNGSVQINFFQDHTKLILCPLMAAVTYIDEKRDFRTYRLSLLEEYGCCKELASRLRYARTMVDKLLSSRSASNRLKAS

Row | Compound | EC50 [1] | IC50 [2] | further results
1 | Nc1n[nH]c(-c2ccc(O)cc2)c1-c1ccccc1 | 3200 nM | 53 nM | 
2 | CNC(=O)c1ccc(-c2ccncc2-c2cc(F)c(O)c(F)c2)cc1 | 2100 nM | 20 nM | 
3 | CN1CCN(c2cccc(-c3ccncc3-c3cc(F)c(O)c(F)c3)c2)CC1 | 1100 nM | 4 nM | 
4 | Oc1c(F)cc(-c2cnccc2-c2ccc(N3CCNCC3)cc2)cc1F | 140 nM | 6 nM | 
5 | Oc1ccc(-c2[nH]ncc2-c2ccccc2)cc1 | > 20000 nM | 150 nM | 
6 | Cc1cccc(-c2ccncc2-c2cc(F)c(O)c(F)c2)c1 | 4100 nM | 32 nM | 
7 | Oc1ccc(-c2ccncc2-c2cc(F)c(O)c(F)c2)cc1 | 6400 nM | 50 nM | 
8 | Oc1ccc(-c2cn[nH]c2-c2cc(F)c(O)c(F)c2)cc1 | 1400 nM | 6 nM | 
9 | COc1cccc(-c2ccncc2-c2cc(F)c(O)c(F)c2)c1 | 5600 nM | 46 nM | 
10 | CC(C)Nc1ncc(-c2cc(F)c(O)c(F)c2)c(-c2ccc(N3CCN(C)CC3)cc2)n1 | 610 nM | 20 nM | 
11 | Oc1ccc(-c2cn[nH]c2-c2ccccc2)cc1 | > 20000 nM | 2500 nM | 
12 | Oc1ccc(-c2ccncc2-c2ccc(O)cc2)cc1 | 9300 nM | 180 nM | permeability (Caco-2): permeable
13 | CN1CCN(c2ccc(-c3ccncc3-c3cc(F)c(O)c(F)c3)cc2)CC1 | 340 nM | 5 nM | Vd [3]: 1.6 L/kg; clearance [4]: 166 mL/min/kg; half-life [5]: 13 min; microsomal CLint [6]: 170 µL/min/mg
14 | CC(C)c1ccncc1-c1cc(F)c(O)c(F)c1 | > 20000 nM | 780 nM | 
15 | Cc1ccc(Nc2cc(-c3ccc(N4CCN(C)CC4)cc3)c(-c3cc(F)c(O)c(F)c3)cn2)cc1 | 690 nM | 6 nM | 
16 | Oc1ccc(-c2cn[nH]c2-c2ccc(O)cc2)cc1 | 2800 nM | 24 nM | permeability (Caco-2): permeable
17 | NCCOc1cccc(-c2ccncc2-c2cc(F)c(O)c(F)c2)c1 | 490 nM | 4 nM | 
18 | Oc1c(F)cc(-c2cnccc2-c2ccc(N3CCOCC3)cc2)cc1F | 210 nM | 4 nM | Activity [7]: 0%; Activity [8]: 0.05%; Activity [9]: 0%; Activity [10]: inactive

Row | Compound | EC50 [1] | IC50 [2] | further results
19 | Oc1c(F)cc(-c2cnccc2-c2ccccc2)cc1F | 4200 nM | 60 nM | 
20 | Oc1c(F)cc(-c2cnccc2-c2cccc(N3CCOCC3)c2)cc1F | 2300 nM | 18 nM | 
21 | Oc1c(F)cc(-c2cnccc2C2CCNCC2)cc1F | > 20000 nM | 2100 nM | 
22 | Cc1ccc(-c2ccncc2-c2cc(F)c(O)c(F)c2)cc1 | 1600 nM | 7 nM | 
23 | CC(C)CNc1cc(-c2ccc(N3CCN(C)CC3)cc2)c(-c2cc(F)c(O)c(F)c2)cn1 | 2500 nM | 22 nM | 
24 | Oc1c(F)cc(-c2cnccc2-c2ccc(F)cc2)cc1F | 10400 nM | 94 nM | 
25 | Cc1ccc(-c2nc(N)ncc2-c2cc(F)c(O)c(F)c2)cc1 | 360 nM | 10 nM | 
26 | CNc1cc(-c2ccc(N3CCN(C)CC3)cc2)c(-c2cc(F)c(O)c(F)c2)cn1 | 580 nM | 14 nM | 
27 | Oc1c(Cl)cc(-c2cnccc2-c2ccc(F)cc2)cc1Cl | > 20000 nM | 4800 nM | 
28 | CC(C)CCN1c2nc(Nc3cc(F)c(O)c(F)c3)ncc2N(C)C(=O)[C@H]1C | 500 nM |  | Activity [10]: Active
29 | COc1ccc(-c2ccncc2-c2cc(F)c(O)c(F)c2)cn1 | 5300 nM | 80 nM | 
30 | Oc1c(F)cc(-c2cnccc2-c2cccc(-c3cn[nH]c3)c2)cc1F | 1100 nM | 5 nM | 
31 | CNc1ncc(-c2cc(F)c(O)c(F)c2)c(-c2ccc(C)cc2)n1 | 690 nM | 13 nM | 
32 | COc1ccc(-c2ccncc2-c2cc(F)c(O)c(F)c2)cc1 | 1100 nM | 8 nM | 
33 | CN1CCN(c2ccc(-c3cc(N)ncc3-c3cc(F)c(O)c(F)c3)cc2)CC1 | 440 nM | 6 nM | 
34 | Oc1c(F)cc(-c2cnccc2C2CCOCC2)cc1F | 2200 nM | 130 nM | 
35 | Cc1ccc(-c2nc(NC(C)C)ncc2-c2cc(F)c(O)c(F)c2)cc1 | 1500 nM | 23 nM | 
